# Data reported in ChEMBL document CHEMBL1144689, “Antileukemic activity of genistein, a major isoflavone present in soy products” (J Nat Prod, 2008).
# The source made the active and inactive calls. The rule behind the calls is not given here.
# Key:
# L1210 [1] = assay: Antileukemic activity against mouse L1210 cells at 2 uM after 24 hrs by clonogenic assay; format: functional
# Procedure, shortened: (§1)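 Murine L1210 cells cultured in RPMI-1640 with 5% heat-inactivated FCS and 6 µM 2-mercaptoethanol. Log-phase cells at 2 × 10^4 cells/mL exposed to 1–20 µM for 12, 24 or 48 h, then drug removed by centrifugation. 100 cells plated in 0.45% soft agar with 10% serum. Colonies >50 cells counted at day 7. Result as % relative to untreated control. Triplicate, three repeats, mean ± SEM.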
# L1210 [2] = assay: Antileukemic activity against mouse L1210 cells at 2 uM after 48 hrs by clonogenic assay; format: functional; procedure, shortened: as §1
# L1210 [3] = assay: Antileukemic activity against mouse L1210 cells at 5 uM after 12 hrs by clonogenic assay; format: functional; procedure, shortened: as §1
# L1210 [4] = assay: Antileukemic activity against mouse L1210 cells at 5 uM after 24 hrs by clonogenic assay; format: functional; procedure, shortened: as §1
# L1210 [5] = assay: Antileukemic activity against mouse L1210 cells at 5 uM after 48 hrs by clonogenic assay; format: functional; procedure, shortened: as §1
# L1210 [6] = assay: Antileukemic activity against mouse L1210 cells at 10 uM after 12 hrs by clonogenic assay; format: functional; procedure, shortened: as §1
# L1210 [7] = assay: Antileukemic activity against mouse L1210 cells at 10 uM after 24 hrs by clonogenic assay; format: functional; procedure, shortened: as §1
# L1210 [8] = assay: Antileukemic activity against mouse L1210 cells at 10 uM after 48 hrs by clonogenic assay; format: functional; procedure, shortened: as §1
# L1210 [9] = assay: Antileukemic activity against mouse L1210 cells at 20 uM after 12 hrs by clonogenic assay; format: functional; procedure, shortened: as §1
# L1210 [10] = assay: Antileukemic activity against mouse L1210 cells at 20 uM after 24 hrs by clonogenic assay; format: functional; procedure, shortened: as §1
# L1210 [11] = assay: Antileukemic activity against mouse L1210 cells at 20 uM after 48 hrs by clonogenic assay; format: functional; procedure, shortened: as §1
# L1210 [12] = assay: Growth inhibition of mouse L1210 cells after 24 hrs; format: functional
# Procedure, shortened: (§2)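 For L1210 (RPMI-1640, 5% heat-inactivated FCS, 6 µM 2-mercaptoethanol), log-phase cultures at 2 × 10^4 cells/mL were given 1–20 µM for 12, 24 or 48 h. Coulter particle counter counts were expressed as % growth inhibition versus untreated control. IG50 was taken at 24 h. Triplicate, three repeats, mean ± SEM.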
# L1210 [13] = assay: Antileukemic activity against mouse L1210 cells after 24 hrs by clonogenic assay; format: functional; details: L1210, 24 h, read-out: LC50 (the source's name)
# Procedure, shortened: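 Murine L1210 grown in RPMI-1640 with 5% heat-inactivated FCS and 6 µM 2-mercaptoethanol. Log-phase cells at 2 × 10^4 cells/mL exposed to 1–20 µM for 24 h. Drug removed by centrifugation. 100 cells plated in 0.45% soft agar with 10% serum for 7 days, and colonies (>50 cells) counted. Loss is relative to untreated control. Triplicates, three experiments, mean ± SEM.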
# HL-60 [14] = assay: Growth inhibition of human HL60 cells at 5 uM after 48 hrs; format: functional; details: HL-60, 48 h, read-out: GI
# Procedure, shortened: (§3)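 Human leukemic cells (RPMI-1640, 10% heat-inactivated FBS), log phase, seeded at 2 × 10^4 cells/mL. Exposed to 1, 2, 5, 10 or 20 µM (DMSO stock). Cell number counted with a Coulter particle counter at 48 h. Growth inhibition as % of untreated control. IG50 is the concentration giving 50% inhibition. Triplicate, three repeats, mean ± SEM.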
# MOLT-3 = assay: Growth inhibition of human MOLT3 cells at 2 uM after 48 hrs; format: functional; details: MOLT-3, 48 h, read-out: GI; procedure, shortened: as §3
# L1210 [15] = assay: Antileukemic activity against mouse L1210 cells at 1 uM after 24 hrs by clonogenic assay; format: functional; procedure, shortened: as §1
# L1210 [16] = assay: Growth inhibition of mouse L1210 cells at 20 uM after 24 hrs; format: functional; details: L1210, 24 h, read-out: GI; procedure, shortened: as §2
# L1210 [17] = assay: Growth inhibition of mouse L1210 cells at 20 uM after 48 hrs; format: functional; details: L1210, 48 h, read-out: GI; procedure, shortened: as §2
# [18] = Elimination half life in human plasma; format: ADME, organism-based
# Plasma = assay: Drug concentration in human plasma; format: ADME, cell-free; details: read-out: Drug uptake
# Raji = assay: Growth inhibition of human Raji cells at 5 uM after 48 hrs; format: functional; details: read-out: GI; procedure, shortened: as §3
# [19] = Growth inhibition of human KG1a cells at 5 uM after 48 hrs; format: functional; details: KG-1a; procedure, shortened: as §3
# HL-60 [20] = assay: Induction of p57KIP2 re-expression in human HL60 cellular RNA at 1 to 20 uM after 48 hrs by RT-PCR; format: functional, cell-based
# Procedure, shortened: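 HL-60 cells treated 48 h with 1–20 µM. p57KIP2 transcript detected by RT-PCR against 18S rRNA reference, with cycles set in the exponential phase. Products resolved on 2% agarose with ethidium bromide staining. Repeated twice.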
# L1210 [21] = assay: Induction of p15CDKN2B re-expression in mouse L1210 cells at 1 to 20 uM after 24 hrs by RT-PCR; format: functional, cell-based
# Procedure, shortened: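 Murine L1210 cells exposed to 1–20 µM for 24 h. RNA analysed by RT-PCR for p15CDKN2B, with 18S rRNA as reference. Cycle number set within the exponential phase. Products run on 2% agarose and stained with ethidium bromide. Repeated twice.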
# Mus musculus = species on record: Mus musculus; assay: Toxicity in mouse L1210 cells transplanted CD2F1 mouse assessed as increase in survival time at 0.5% treated with diet for 10 days; format: organism-based; details: in vivo, po, 240 h
# Procedure, shortened: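 Male CD2F1 mice, 24–28 g, n = 11 per group, on a 2016 diet with or without 0.5% supplement, adapted over 10 days. Then injected i.v. with 10^4 L1210 cells (0.1 mL), passaged weekly i.p. as ascites. Diet continued. Survival checked 2–3 times daily and increase in life span calculated. Toxicity assessed by body weight loss.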
# [22] = Half life in CD2F1 mouse; format: ADME, organism-based; details: in vivo
compound,measurement,setting,value
O=c1c(-c2ccc(O)cc2)coc2cc(O)cc(O)c12 [GENISTEIN],Activity,L1210 [1],13%
same,Activity,L1210 [2],8.9%
same,Activity,L1210 [3],44%
same,Activity,L1210 [4],16%
same,Activity,L1210 [5],32.9%
same,Activity,L1210 [6],94%
same,Activity,L1210 [7],63%
same,Activity,L1210 [8],81.1%
same,Activity,L1210 [9],100%
same,Activity,L1210 [10],97%
same,Activity,L1210 [11],99.7%
same,IG50,L1210 [12],18.5 µM
same,CC50,L1210 [13],6.5 µM
same,inhibition of growth at 5 µM,HL-60 [14],> 10%
same,inhibition of growth at 2 µM,MOLT-3,> 10%
same,Activity,L1210 [15],6%
same,inhibition of growth at 20 µM,L1210 [16],66.7%
same,inhibition of growth at 20 µM,L1210 [17],93.1%
same,half-life,[18],15 h
same,concentration,Plasma,4 µM
same,inhibition of growth at 5 µM,Raji,> 10%
same,inhibition at 5 µM,[19],> 10%
same,Activity,HL-60 [20],Active
same,Activity,L1210 [21],Active
same,Survival,Mus musculus,187 h
same,half-life,[22],< 0.25 h
